Measured values gathered from unrelated publications.
Compare with care: the assays were run in different laboratories.
Target: Dual specificity tyrosine-phosphorylation-regulated kinase 1B (DYRK1B, Homo sapiens, UniProt Q9Y463)
Method: competition with immobilised ligand

`CC(C)(C)c1ccc(-c2nc(CBr)nn2-c2cccc(O)c2)cc1` gave a remaining binding of 78% (cell-free assay; 10 µM).
The remaining binding of `O=C(c1ccc(Nc2ncc(Cl)c(-c3ccc(Cl)s3)n2)cc1)N1CCC(N2CCCC2)CC1` is reported as 33% (binding; 1 µM).
`CCC(=O)N[C@@H]1CC[C@H](C(=O)N(C)c2ccc(-c3nc4ccccc4o3)cc2)C1` gave a remaining binding of 36% (cell-free assay; 1 µM).
The remaining binding of `O=C(c1ccc(Nc2ncc(Cl)c(-c3cc4ccccc4s3)n2)cc1)N1CCC(N2CCCC2)CC1` is reported as 18% (binding; 1 µM).
`COC(=O)Nc1nc2ccc(C(=O)c3ccccc3)cc2[nH]1` has a remaining binding of 5.6% (cell-free assay; 10 µM).
`COc1ccc2c(c1)O[C@@H](c1ccc(OC)c(OC)c1)C[C@H]2NC(=O)C1(c2ccc3c(c2)OC(F)(F)O3)CC1` gave a remaining binding of 100% (cell-free assay; 1 µM).
The remaining binding of `N#Cc1ccccc1CSc1nnc2c(n1)[nH]c1ccccc12` is reported as 74% (binding; 10 µM).
For `CNCc1ccccc1-c1csc([C@H](C)Nc2nc(C)nc3cc(OC)c(OC)cc23)c1`, the remaining binding was 55% (cell-free assay; 1 µM).
`COc1cnc(Nc2cccc(S(N)(=O)=O)c2)nc1N1CCN(c2ccccc2)CC1` gave a remaining binding of 100% (binding; 1 µM).
`c1cncc(-c2cccc(Nc3nccc(NC4CCCCC4)n3)c2)c1` has a remaining binding of 38% (binding; 10 µM).
With `O=C(NCC1CCOCC1)c1n[nH]cc1NC(=O)c1c(F)cccc1F` the remaining binding was 10% (binding; 1 µM).
For `CNC(=O)[C@@H]1CC[C@@H](n2c(-c3ccc4cnccc4c3)nc3ccc(C(=O)NCc4cccc(C(N)=O)c4)cc32)C1`, the remaining binding was 45% (binding; 1 µM).
`O=C(NCCCN1CCOCC1)c1ccc(Nc2ncc(Cl)c(-c3ccc(Cl)s3)n2)cc1` gave a remaining binding of 13% (binding; 1 µM).
`Nc1c(C(=O)NCc2ccc(C(=O)NCCCC3CCCCC3)cc2)cnn1-c1ccccc1` has a remaining binding of 100% (cell-free assay; 0.1 µM).
The remaining binding of `Nc1ncc2c(n1)-c1c([nH]c3ccc(C#CC4CC4)cc13)CCCC2` is reported as 77% (binding; 1 µM).
